Assay type in all cases: functional
A short description of test [1]: Growth inhibition of human CNS cancer cells after 48 hrs by coulter counter method. To be noted: Cancer cell lines. The gist of the method: (§1)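 NCI 60-line panel cells. Compound is dissolved in DMSO and diluted in phosphate-buffered saline, with final DMSO below 1%. It is added in duplicate wells to cultures at 6 × 10⁴ cells/ml and held at 37 °C, 5% CO₂, humidified, for 48 h. Cells are diluted 10-fold in saline, counted by Coulter counter and dilution-corrected. Vehicle controls contain PBS plus DMSO.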

Test [2] in a line: Growth inhibition of human colon cancer cells after 48 hrs by coulter counter method. Particulars: Cancer cell lines. Summed up:
as §1

A further test has as its system Melanoma cell. As to the kind of experiment: Growth inhibition of human Melanoma cells after 48 hrs by coulter counter method. The gist of the method: as §1
A short description of test [3]: Growth inhibition of human renal cancer cells after 48 hrs by coulter counter method. To be noted: Cancer cell lines. The gist of the method:
as §1

The subject of another test is NSCLC. As to the kind of experiment: Growth inhibition of human NSCLC cells after 48 hrs by coulter counter method. The gist of the method:
as §1

The nature of test [4]: Growth inhibition of human breast cancer cells after 48 hrs by coulter counter method. To be noted: Cancer cell lines. Summed up: as §1
Test [5] is described as follows: Growth inhibition of human ovarian cancer cells after 48 hrs by coulter counter method. To be noted: Cancer cell lines. The gist of the method: as §1
The nature of test [6]: Growth inhibition of human prostate cancer cells after 48 hrs by coulter counter method. Particulars: Cancer cell lines. The gist of the method: as §1
The nature of test [7]: Growth inhibition of human leukemia cells after 48 hrs by coulter counter method. Particulars: Leukemia cell. Summed up: as §1
[8] abbreviates: read-out: LC50 (the source's name).

With `O=c1[nH]cc(F)c(=O)[nH]1` [FLUOROURACIL], the TGI (in test [1]; in [2]; in the test with Melanoma cell; in [3]; in the test on NSCLC; in test [4]) was more than 100 µM in each case. In addition, the TGI in test [5], in test [6] and in [7] was more than 100 µM each time. Further, the CC50 (in test [1] (setting [8]); in test [3] (setting [8]); in the test on NSCLC (setting [8]); in test [4] (setting [8]); in test [7] (setting [8])) was more than 100 µM throughout. Also, the GI50 is 8.4 µM in test [2]; 45.6 µM in test [3]; more than 100 µM in the test on NSCLC; 76.4 µM in [4]; 61.4 µM in test [5]; 22.7 µM in test [6].

The values above are taken from ChEMBL document CHEMBL1926577, “Novel 1,3,4-heterodiazole analogues: synthesis and in-vitro antitumor activity” (2012).
